Measured values taken from BindingDB's records for PubMed 35512565 (Baylor College of Medicine, 2022).

Molecular target: Histone acetyltransferase p300 (Homo sapiens, UniProt Q09472)
Assay: Inhibition of human p300 HAT domain (1195 to 1673 residues) using histone H3 peptide and acetyl-coA as substrates preincubated for 10 mins followed by substrate addition and measured after 30 mins by beckman scintillation counting analysis
Summary of the method: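 Recombinant human p300 HAT domain (10 nM) was preincubated with a dilution series of inhibitor for 10 min at 25 °C in 50 mM phosphate buffer, pH 7.0, with 0.01% Brij-35. The reaction was started with histone H3(1-21) peptide (20 μM) and Ac-CoA (1 μM ³H-Ac-CoA plus 19 μM unlabelled) and run 30 min at 25 °C. It was stopped with formic acid, spotted on P81 paper, washed 3× with 50 mM NaHCO₃, and counted by scintillation. IC50 came from a sigmoidal fit, mean of ≥3 experiments.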

Sequence of Histone acetyltransferase p300 (Q09472 whole entry, the tested form may be a part): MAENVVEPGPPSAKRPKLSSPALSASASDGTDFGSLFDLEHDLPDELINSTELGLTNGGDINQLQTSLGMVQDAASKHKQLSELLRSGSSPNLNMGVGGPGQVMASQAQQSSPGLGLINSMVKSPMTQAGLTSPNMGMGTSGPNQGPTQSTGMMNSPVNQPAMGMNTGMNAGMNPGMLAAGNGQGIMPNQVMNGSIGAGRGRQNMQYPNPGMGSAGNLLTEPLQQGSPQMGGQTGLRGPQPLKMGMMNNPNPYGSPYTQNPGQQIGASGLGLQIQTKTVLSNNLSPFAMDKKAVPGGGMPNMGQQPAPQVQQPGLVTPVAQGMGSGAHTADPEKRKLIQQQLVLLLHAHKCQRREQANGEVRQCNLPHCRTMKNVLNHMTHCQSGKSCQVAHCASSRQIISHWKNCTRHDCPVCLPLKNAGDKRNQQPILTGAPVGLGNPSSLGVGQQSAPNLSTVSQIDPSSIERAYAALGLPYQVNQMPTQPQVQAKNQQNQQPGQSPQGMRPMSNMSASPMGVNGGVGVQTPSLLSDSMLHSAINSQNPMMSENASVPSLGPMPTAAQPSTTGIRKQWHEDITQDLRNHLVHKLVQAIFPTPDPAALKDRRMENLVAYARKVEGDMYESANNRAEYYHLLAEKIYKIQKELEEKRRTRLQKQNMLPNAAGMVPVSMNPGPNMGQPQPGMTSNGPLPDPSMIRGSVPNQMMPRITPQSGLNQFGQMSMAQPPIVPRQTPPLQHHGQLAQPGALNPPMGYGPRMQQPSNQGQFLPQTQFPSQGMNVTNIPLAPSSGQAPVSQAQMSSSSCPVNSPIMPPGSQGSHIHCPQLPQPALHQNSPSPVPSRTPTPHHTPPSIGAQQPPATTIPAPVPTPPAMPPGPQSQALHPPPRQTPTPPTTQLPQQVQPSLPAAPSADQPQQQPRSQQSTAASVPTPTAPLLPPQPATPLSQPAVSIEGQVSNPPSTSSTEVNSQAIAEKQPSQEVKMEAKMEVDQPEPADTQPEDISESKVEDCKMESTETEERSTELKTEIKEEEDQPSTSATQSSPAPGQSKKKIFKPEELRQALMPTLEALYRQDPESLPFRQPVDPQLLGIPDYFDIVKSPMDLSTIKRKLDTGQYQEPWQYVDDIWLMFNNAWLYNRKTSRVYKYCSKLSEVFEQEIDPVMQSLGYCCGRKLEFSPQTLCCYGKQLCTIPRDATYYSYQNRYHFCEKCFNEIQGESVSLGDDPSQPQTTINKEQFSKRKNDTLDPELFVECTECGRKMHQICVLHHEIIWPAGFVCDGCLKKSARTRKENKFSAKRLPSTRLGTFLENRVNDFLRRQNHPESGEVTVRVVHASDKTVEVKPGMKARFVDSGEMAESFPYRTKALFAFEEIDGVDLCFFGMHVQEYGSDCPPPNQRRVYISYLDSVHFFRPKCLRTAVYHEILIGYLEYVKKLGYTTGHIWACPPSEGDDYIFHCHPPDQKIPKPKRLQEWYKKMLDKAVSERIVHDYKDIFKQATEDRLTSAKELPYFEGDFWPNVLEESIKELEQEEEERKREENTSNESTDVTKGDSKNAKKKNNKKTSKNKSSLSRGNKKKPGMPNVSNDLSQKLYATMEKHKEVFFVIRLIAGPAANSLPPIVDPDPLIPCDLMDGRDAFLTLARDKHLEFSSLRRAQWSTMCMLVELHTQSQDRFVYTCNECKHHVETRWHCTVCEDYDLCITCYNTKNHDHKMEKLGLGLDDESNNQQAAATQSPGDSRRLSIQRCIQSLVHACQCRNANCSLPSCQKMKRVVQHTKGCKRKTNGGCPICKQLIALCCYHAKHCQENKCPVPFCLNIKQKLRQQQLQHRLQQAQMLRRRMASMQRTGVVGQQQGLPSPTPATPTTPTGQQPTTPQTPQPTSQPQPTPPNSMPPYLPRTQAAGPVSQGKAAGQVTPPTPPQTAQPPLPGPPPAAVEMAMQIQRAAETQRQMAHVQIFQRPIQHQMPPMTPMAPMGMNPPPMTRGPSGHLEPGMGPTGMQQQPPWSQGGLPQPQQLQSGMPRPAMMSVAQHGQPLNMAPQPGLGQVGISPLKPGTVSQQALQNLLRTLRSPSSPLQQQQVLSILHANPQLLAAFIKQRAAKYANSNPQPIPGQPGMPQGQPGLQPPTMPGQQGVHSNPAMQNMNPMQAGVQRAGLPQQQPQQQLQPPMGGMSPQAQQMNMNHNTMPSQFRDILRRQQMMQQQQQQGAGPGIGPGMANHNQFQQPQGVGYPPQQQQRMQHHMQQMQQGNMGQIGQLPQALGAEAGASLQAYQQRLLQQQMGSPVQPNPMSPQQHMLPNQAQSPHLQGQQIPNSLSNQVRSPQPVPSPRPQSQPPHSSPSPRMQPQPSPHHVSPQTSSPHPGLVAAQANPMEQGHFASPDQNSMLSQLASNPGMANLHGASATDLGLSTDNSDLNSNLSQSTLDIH

IC50: 10 µM
SMILES: Brc1ccc(-c2ncc(OCC3CCNCC3)nc2-c2ccc(Br)c(Br)c2)cc1Br
